Experimental data taken from ChEMBL document CHEMBL4402513, “Bio-Inspired Dual-Selective BCL-2/c-MYC G-Quadruplex Binders: Design, Synthesis, and Anticancer Activity of Drug-like Imidazo[2,1-i]purine Derivatives” (J Med Chem, 2020).
Calls of active or inactive are those of the source. The calls are words filed in the database; no cut-off is given here.

Assays:
Quadruplex DNA [1] = test: Binding affinity to synthetic BCL2 G4 quadruplex DNA assessed as change in melting temperature at 10 molar equiv to DNA measured after 10 mins by circular dichroism melting analysis; type: nucleic-acid assay
Summary of the method: (§1)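 CD melting of folded DNA (G4 10 µM, duplex 15 µM) in 20 mM KCl, 5 mM KH2PO4 (pH 7.0), without and with 10 molar equivalents of ligand. Tm was taken from curve fitting, and ΔTm = Tm(DNA+ligand) − Tm(DNA). Runs were done in triplicate and averaged.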

Quadruplex DNA [2] = test: Binding affinity to synthetic c-MYC G4 quadruplex DNA assessed as change in melting temperature at 10 molar equiv to DNA measured after 10 mins by circular dichroism melting analysis; type: nucleic-acid assay; summary of the method: as §1
Quadruplex DNA [3] = test: Binding affinity to synthetic c-KIT1 G4 quadruplex DNA assessed as change in melting temperature at 10 molar equiv to DNA measured after 10 mins by circular dichroism melting analysis; type: nucleic-acid assay; summary of the method: as §1
Quadruplex DNA [4] = test: Binding affinity to human telomeric 23 G4 quadruplex DNA assessed as change in melting temperature at 10 molar equiv to DNA measured after 10 mins by circular dichroism melting analysis; type: nucleic-acid assay; summary of the method: as §1
[5] = Binding affinity to synthetic 20-mer hairpin duplex DNA assessed as change in melting temperature at 10 molar equiv to DNA measured after 10 mins by circular dichroism melting analysis; summary of the method: as §1
Quadruplex DNA [6] = test: Binding affinity to synthetic BCL2 G4 quadruplex DNA assessed as change in chiral structure at 10 molar equiv to DNA measured after 10 mins by circular dichroism spectroscopic analysis; type: nucleic-acid assay
Summary of the method: (§2)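 CD spectra of annealed DNA in 20 mM KCl, 5 mM KH2PO4 (pH 7.0). G4 DNAs were at 10 µM and duplex at 15 µM. Ligand (10 mM DMSO stock) was added at 10 molar equivalents. Spectra were recorded 10 min after addition at 20 °C over 230–360 nm, averaged over three scans and baseline corrected.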

Quadruplex DNA [7] = test: Binding affinity to synthetic c-MYC G4 quadruplex DNA assessed as change in chiral structure at 10 molar equiv to DNA measured after 10 mins by circular dichroism spectroscopic analysis; type: nucleic-acid assay; summary of the method: as §2
Quadruplex DNA [8] = test: Binding affinity to synthetic c-KIT1 G4 quadruplex DNA assessed as change in chiral structure at 10 molar equiv to DNA measured after 10 mins by circular dichroism spectroscopic analysis; type: nucleic-acid assay; summary of the method: as §2
Quadruplex DNA [9] = test: Binding affinity to human telomeric 23 G4 quadruplex DNA assessed as change in chiral structure at 10 molar equiv to DNA measured after 10 mins by circular dichroism spectroscopic analysis; type: nucleic-acid assay; summary of the method: as §2
[10] = Binding affinity to synthetic 20-mer hairpin duplex DNA assessed as change in chiral structure at 10 molar equiv to DNA measured after 10 mins by circular dichroism spectroscopic analysis; summary of the method: as §2
Jurkat [11] = test: Cytotoxicity against human Jurkat cells assessed as cell viability at 50 uM measured after 48 hrs by combined MTT and trypan blue staining based cell counting assay relative to control; type: functional; details: read-out: Activity
Summary of the method: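 Cells were seeded at 10^4/well (HDF 10^3), grown 24 h, then treated 48 h at 5–100 µM in 0.5% v/v DMSO. Read-outs were MTT (1 h, 37 °C, absorbance 550 nm; Jurkat handled by centrifugation) combined with trypan blue live/dead counting into a survival index versus untreated cells. IC50 came from nonlinear regression, n = 6 per experiment ×3 (n = 18), mean ± SEM.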

Jurkat [12] = test: Induction of apoptosis in human Jurkat cells assessed as viable cells at 25 uM measured after 48 hrs by Annexin V-FITC/propidium iodide staining based flow cytometry (reference value: 97%); type: functional; details: read-out: Activity
Jurkat [13] = test: Induction of apoptosis in human Jurkat cells assessed as early apoptotic cells at 25 uM measured after 48 hrs by Annexin V-FITC/propidium iodide staining based flow cytometry (reference value: 0.3%); type: functional
Jurkat [14] = test: Induction of apoptosis in human Jurkat cells assessed as late apoptotic cells at 25 uM measured after 48 hrs by Annexin V-FITC/propidium iodide staining based flow cytometry (reference value: 1.4%); type: functional
Jurkat [15] = test: Down regulation of c-MYC mRNA expression in human Jurkat cells at 25 uM measured after 24 hrs by RT-qPCR analysis relative to control; type: functional
Summary of the method: (§3)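 Jurkat cells were treated 24 h at 25 µM, and total RNA was extracted with TRI Reagent. 0.5 µg RNA was reverse transcribed with MMLV RT and random primers (22 °C 10 min, 42 °C 60 min). SYBR qPCR ran 40 cycles (95/59/72 °C) in duplicate with GAPDH as reference. Relative expression was calculated by the […] method from at least three independent experiments.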

Jurkat [16] = test: Down regulation of BCL2 mRNA expression in human Jurkat cells at 25 uM measured after 24 hrs by RT-qPCR analysis relative to control; type: functional; summary of the method: as §3
Jurkat [17] = test: Down regulation of c-MYC expression in human Jurkat cells at 25 uM measured after 24 hrs by Western blot analysis relative to control; type: functional
Summary of the method: (§4)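 Jurkat cells treated 24 h at 25 µM were lysed in 50 mM Hepes pH 7.4, 50 mM NaCl, 1% Triton with protease inhibitors. Protein was quantified by Bradford and run on 10% SDS-PAGE to nitrocellulose. Blots were probed with anti-Bcl-2, anti-c-Myc and anti-β-actin and detected by ECL. Densitometry was normalised to β-actin and expressed as % of control; three independent experiments.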

Jurkat [18] = test: Down regulation of BCL2 expression in human Jurkat cells at 25 uM measured after 24 hrs by Western blot analysis relative to control; type: functional; summary of the method: as §4

ΔTm (Quadruplex DNA [1]) [°C]	ΔTm (Quadruplex DNA [2]) [°C]	ΔTm (Quadruplex DNA [3]) [°C]	ΔTm (Quadruplex DNA [4]) [°C]	ΔTm [5] [°C]	SMILES	other results
7.1	8.4	4.5	4.9	2.2	CC(C)(C)Nc1c(-c2ccccc2OCCN2CCCC2)nc2c3ncn(CCN4CCCC4)c3ncn12	
					CN(C)c1ccc(-c2nc3ccn(CCN4CCOCC4)c(=O)n3c2NC(C)(C)C)cc1	Activity (Quadruplex DNA [6]): inactive; Activity (Quadruplex DNA [7]): inactive; Activity (Quadruplex DNA [8]): inactive; Activity (Quadruplex DNA [9]): inactive; Activity [10]: inactive; deltaTm (Quadruplex DNA [1]): inactive; deltaTm (Quadruplex DNA [2]): inactive; deltaTm (Quadruplex DNA [3]): inactive; deltaTm (Quadruplex DNA [4]): inactive; deltaTm [5]: inactive
10.1	9.5	5.1	3.8	9.7	CN(C)CCCn1cnc2c1ncn1c(NC(C)(C)C)c(-c3ccc(N4CCOCC4)cc3)nc21	
5	5.8	2.1	1.1	0.3	CC(C)(C)Nc1c(-c2ccccc2F)nc2c3ncn(CCN4CCCC4)c3ncn12	
4.5	6.4	2.3	2.3	1.9	CC(C)(C)Nc1c(-c2ccc(Cl)cc2)nc2c3ncn(CCN4CCCC4)c3ncn12	
2.1	1.6	1.1	0.3	-0.5	CC(C)(C)Nc1c(-c2ccc(Cl)cc2)nc2c3ncn(CCN4CCOCC4)c3ncn12	
1.7	1.1	1.4	-0.1	0.5	CN(C)c1ccc(-c2nc3c4ncn(CCCN)c4ncn3c2NC(C)(C)C)cc1	
8.2	11.5	2.6	1.2	0.2	CN(C)CCCn1cnc2c1ncn1c(NC(C)(C)C)c(-c3ccccc3F)nc21	viability at 50 µM (Jurkat [11]): 60%; viability at 25 µM (Jurkat [12]): 16%; Activity (Jurkat [13]): 13%; Activity (Jurkat [14]): 68%; Activity (Jurkat [15]): 56%; Activity (Jurkat [16]): 43%; Activity (Jurkat [17]): Active; Activity (Jurkat [18]): Active
					CC(C)(C)Nc1c(-c2ccc(Cl)cc2)nc2[nH]c(=O)c3ncn(CCN4CCOCC4)c3n12	Activity (Quadruplex DNA [6]): inactive; Activity (Quadruplex DNA [7]): inactive; Activity (Quadruplex DNA [8]): inactive; Activity (Quadruplex DNA [9]): inactive; Activity [10]: inactive; deltaTm (Quadruplex DNA [1]): inactive; deltaTm (Quadruplex DNA [2]): inactive; deltaTm (Quadruplex DNA [3]): inactive; deltaTm (Quadruplex DNA [4]): inactive; deltaTm [5]: inactive
